pIC50: −log10 of the molar value.
target: Signal transducer and activator of transcription 3 (Homo sapiens, UniProt P40763); test: Competitive binding affinity to Stat3 SH2 domain (unknown origin) using 5-FAM-GpYLPQTV-NH2 as probe assessed as phosphopetide complex formation after 30 mins by fluorescence polarization assay
Method in brief: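 Fluorescence polarization. Recombinant STAT protein was incubated with the 5-FAM-GpYLPQTV-NH2 peptide probe and inhibitor for 30 min. Polarized fluorescence was plotted against inhibitor concentration, and IC50 was obtained by fitting a dose-response curve.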

Chain of Signal transducer and activator of transcription 3 (P40763 whole entry, the tested form may be a part): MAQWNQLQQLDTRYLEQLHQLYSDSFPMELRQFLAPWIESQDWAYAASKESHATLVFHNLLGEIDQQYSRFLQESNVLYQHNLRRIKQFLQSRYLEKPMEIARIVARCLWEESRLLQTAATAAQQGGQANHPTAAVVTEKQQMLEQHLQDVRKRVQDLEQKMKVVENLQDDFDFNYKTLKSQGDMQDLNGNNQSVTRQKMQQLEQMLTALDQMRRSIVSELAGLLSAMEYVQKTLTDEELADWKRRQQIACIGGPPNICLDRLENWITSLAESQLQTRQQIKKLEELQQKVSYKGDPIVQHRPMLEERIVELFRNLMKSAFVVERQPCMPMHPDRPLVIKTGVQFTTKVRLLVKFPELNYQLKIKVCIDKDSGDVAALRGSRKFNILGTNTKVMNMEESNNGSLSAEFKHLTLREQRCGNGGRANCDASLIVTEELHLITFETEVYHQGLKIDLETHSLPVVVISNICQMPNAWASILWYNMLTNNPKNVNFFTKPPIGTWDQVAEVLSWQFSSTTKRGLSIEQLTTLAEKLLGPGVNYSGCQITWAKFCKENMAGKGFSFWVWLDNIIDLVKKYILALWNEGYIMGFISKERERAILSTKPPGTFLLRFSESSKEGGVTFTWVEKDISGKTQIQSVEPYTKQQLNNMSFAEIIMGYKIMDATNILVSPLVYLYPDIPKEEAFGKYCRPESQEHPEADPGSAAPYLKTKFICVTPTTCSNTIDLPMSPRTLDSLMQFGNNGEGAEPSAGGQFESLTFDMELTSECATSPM

pIC50 | SMILES
4.84 | Cc1ccc(CN(CC(=O)N(Cc2ccc(C3CCCCC3)cc2)c2ccc(C(=O)O)c(O)c2)S(=O)(=O)c2c(F)c(F)c(F)c(F)c2F)cc1
4.86 | O=C(O)c1ccc(N(Cc2ccc(C3CCCCC3)cc2)C(=O)CN(Cc2ccc(Cl)cc2)S(=O)(=O)c2c(F)c(F)c(F)c(F)c2F)cc1O
4.70 | N#Cc1cccc(CN(CC(=O)N(Cc2ccc(C3CCCCC3)cc2)c2ccc(C(=O)O)c(O)c2)S(=O)(=O)c2c(F)c(F)c(F)c(F)c2F)c1
5.03 | N#Cc1ccc(CN(CC(=O)N(Cc2ccc(C3CCCCC3)cc2)c2ccc(C(=O)O)c(O)c2)S(=O)(=O)c2c(F)c(F)c(F)c(F)c2F)cc1
5.28 | Cc1ccc(S(=O)(=O)N(CC(=O)N(Cc2ccc(C3CCCCC3)cc2)c2ccc(C(=O)O)c(O)c2)Cc2cccc(C)c2)cc1
4.91 | O=C(O)c1ccc(N(Cc2ccc(C3CCCCC3)cc2)C(=O)CN(Cc2cc(F)c(F)c(F)c2F)S(=O)(=O)c2c(F)c(F)c(F)c(F)c2F)cc1O
4.84 | Cc1cccc(CN(CC(=O)N(Cc2ccc(C3CCCCC3)cc2)c2ccc(C(=O)O)c(O)c2)S(=O)(=O)c2c(F)c(F)c(F)c(F)c2F)c1
4.81 | Cc1ccc(S(=O)(=O)N(CC(=O)N(Cc2ccc(C3CCCCC3)cc2)c2ccc(C(=O)O)c(O)c2)Cc2c(F)cc(F)c(F)c2F)cc1
4.74 | O=C(O)c1ccc(N(Cc2ccc(C3CCCCC3)cc2)C(=O)CN(Cc2cccc(Cl)c2)S(=O)(=O)c2c(F)c(F)c(F)c(F)c2F)cc1O
4.91 | Cc1ccc(S(=O)(=O)N(CC(=O)N(Cc2ccc(C3CCCCC3)cc2)c2ccc(C(=O)O)c(O)c2)Cc2cccc(N)c2)cc1
4.96 | O=C(O)c1ccc(N(Cc2ccc(C3CCCCC3)cc2)C(=O)CN(Cc2ccccc2Cl)S(=O)(=O)c2c(F)c(F)c(F)c(F)c2F)cc1O
4.75 | O=C(O)c1ccc(N(Cc2ccc(C3CCCCC3)cc2)C(=O)CN(Cc2c(F)cc(F)c(F)c2F)S(=O)(=O)c2c(F)c(F)c(F)c(F)c2F)cc1O
4.49 | O=C(O)c1ccc(N(Cc2ccc(C3CCCCC3)cc2)C(=O)CNS(=O)(=O)c2c(F)c(F)c(F)c(F)c2F)cc1O
4.78 | O=C(O)c1ccc(N(Cc2ccc(C3CCCCC3)cc2)C(=O)CN(Cc2c(F)c(F)cc(F)c2F)S(=O)(=O)c2c(F)c(F)c(F)c(F)c2F)cc1O
4.65 | Cc1ccc(S(=O)(=O)N(CC(=O)N(Cc2ccc(C3CCCCC3)cc2)c2ccc(C(=O)O)c(O)c2)Cc2cc(F)c(F)c(F)c2F)cc1
4.55 | O=C(O)c1ccc(N(Cc2ccc(C3CCCCC3)cc2)C(=O)CN(Cc2ccccc2F)S(=O)(=O)c2c(F)c(F)c(F)c(F)c2F)cc1O
4.75 | O=C(O)c1ccc(N(Cc2ccc(C3CCCCC3)cc2)C(=O)CN(Cc2cccc(F)c2)S(=O)(=O)c2c(F)c(F)c(F)c(F)c2F)cc1O
4.66 | O=C(O)c1ccc(N(Cc2ccc(C3CCCCC3)cc2)C(=O)CN(Cc2ccc3ccccc3c2)S(=O)(=O)c2c(F)c(F)c(F)c(F)c2F)cc1O
4.99 | O=C(O)c1ccc(N(Cc2ccc(C3CCCCC3)cc2)C(=O)CN(Cc2ccccc2OC(F)(F)F)S(=O)(=O)c2c(F)c(F)c(F)c(F)c2F)cc1O
4.56 | CC(C)(C)OC(=O)N(CC(=O)N(Cc1ccc(C2CCCCC2)cc1)c1ccc(C(=O)O)c(O)c1)S(=O)(=O)c1c(F)c(F)c(F)c(F)c1F
4.67 | O=C(O)c1ccc(N(Cc2ccc(C3CCCCC3)cc2)C(=O)CN(Cc2ccc(OC(F)(F)F)cc2)S(=O)(=O)c2c(F)c(F)c(F)c(F)c2F)cc1O
4.64 | Cc1ccc(S(=O)(=O)N(CC(=O)N(Cc2ccc(C3CCCCC3)cc2)c2ccc(C(=O)O)c(O)c2)Cc2c(F)c(F)cc(F)c2F)cc1
4.84 | O=C(O)c1ccc(N(Cc2ccc(C3CCCCC3)cc2)C(=O)CN(Cc2ccccc2)S(=O)(=O)c2c(F)c(F)c(F)c(F)c2F)cc1O

Further lines, the compound ahead of its results:

SMILES | pIC50
Cc1ccc(S(=O)(=O)N(CC(=O)N(Cc2ccc(C3CCCCC3)cc2)c2ccc(C(=O)O)c(O)c2)Cc2ccccc2C#N)cc1 | 4.65
Cc1ccc(S(=O)(=O)N(CC(=O)N(Cc2ccc(C3CCCCC3)cc2)c2ccc(C(=O)O)c(O)c2)Cc2ccccn2)cc1 | 4.34
Cc1ccc(S(=O)(=O)N(CC(=O)N(Cc2ccc(C3CCCCC3)cc2)c2ccc(C(=O)O)c(O)c2)Cc2ccccc2N)cc1 | 4.62
Cc1ccc(S(=O)(=O)N(CC(=O)N(Cc2ccc(C3CCCCC3)cc2)c2ccc(C(=O)O)c(O)c2)Cc2ccccc2[N+](=O)[O-])cc1 | 5.00
Cc1ccc(S(=O)(=O)N(CC(=O)N(Cc2ccc(C3CCCCC3)cc2)c2ccc(C(=O)O)c(O)c2)Cc2ccccc2OC(F)(F)F)cc1 | 5.14
Cc1ccc(S(=O)(=O)N(CC(=O)N(Cc2ccc(C3CCCCC3)cc2)c2ccc(C(=O)O)c(O)c2)Cc2ccc3ccccc3c2)cc1 | 5.30
Cc1ccc(S(=O)(=O)N(CC(=O)N(Cc2ccc(C3CCCCC3)cc2)c2ccc(C(=O)O)c(O)c2)Cc2ccncc2)cc1 | 4.33
Cc1ccc(S(=O)(=O)N(CC(=O)N(Cc2ccc(C3CCCCC3)cc2)c2ccc(C(=O)O)c(O)c2)Cc2cccnc2)cc1 | < 4.30
Cc1ccc(S(=O)(=O)N(CC(N)=O)CC(=O)N(Cc2ccc(C3CCCCC3)cc2)c2ccc(C(=O)O)c(O)c2)cc1 | < 4.30
Cc1ccc(S(=O)(=O)N(CC(=O)N(Cc2ccc(C3CCCCC3)cc2)c2ccc(C(=O)O)c(O)c2)Cc2cccc(C#N)c2)cc1 | 4.91
Cc1ccc(S(=O)(=O)N(CC(=O)N(Cc2ccc(C3CCCCC3)cc2)c2ccc(C(=O)O)c(O)c2)Cc2cccc(OC(F)(F)F)c2)cc1 | 5.10
CCCN(CC(=O)N(Cc1ccc(C2CCCCC2)cc1)c1ccc(C(=O)O)c(O)c1)S(=O)(=O)c1ccc(C)cc1 | 4.75
Cc1ccc(S(=O)(=O)N(CC(=O)N(Cc2ccc(C3CCCCC3)cc2)c2ccc(C(=O)O)c(O)c2)Cc2ccc(N)cc2)cc1 | 4.68
COC(=O)c1cccc(CN(CC(=O)N(Cc2ccc(C3CCCCC3)cc2)c2ccc(C(=O)O)c(O)c2)S(=O)(=O)c2ccc(C)cc2)c1 | 4.74
Cc1ccc(S(=O)(=O)N(CC(=O)N(Cc2ccc(C3CCCCC3)cc2)c2ccc(C(=O)O)c(O)c2)Cc2cccc(Cl)c2)cc1 | 5.22
Cc1ccc(S(=O)(=O)N(CC(=O)N(Cc2ccc(C3CCCCC3)cc2)c2ccc(C(=O)O)c(O)c2)Cc2ccc(F)cc2C(F)(F)F)cc1 | 4.96
Cc1ccc(S(=O)(=O)N(CC(=O)N(Cc2ccc(C3CCCCC3)cc2)c2ccc(C(=O)O)c(O)c2)Cc2ccc([N+](=O)[O-])cc2)cc1 | 4.96
Cc1ccc(S(=O)(=O)N(CC(=O)N(Cc2ccc(C3CCCCC3)cc2)c2ccc(C(=O)O)c(O)c2)Cc2ccc(SC(F)(F)F)cc2)cc1 | 5.02
COC(=O)c1ccc(CN(CC(=O)N(Cc2ccc(C3CCCCC3)cc2)c2ccc(C(=O)O)c(O)c2)S(=O)(=O)c2ccc(C)cc2)cc1 | 4.94
CCOC(=O)c1ccc(CN(CC(=O)N(Cc2ccc(C3CCCCC3)cc2)c2ccc(C(=O)O)c(O)c2)S(=O)(=O)c2ccc(C)cc2)cc1 | 5.12
Cc1ccc(S(=O)(=O)N(CC(=O)N(Cc2ccc(C3CCCCC3)cc2)c2ccc(C(=O)O)c(O)c2)Cc2ccccc2)cc1 | 4.84
Cc1ccc(S(=O)(=O)N(CC(=O)N(Cc2ccc(C3CCCCC3)cc2)c2ccc(C(=O)O)c(O)c2)Cc2ccccc2F)cc1 | 4.97
Cc1ccc(S(=O)(=O)N(CC(=O)N(Cc2ccc(C3CCCCC3)cc2)c2ccc(C(=O)O)c(O)c2)Cc2ccccc2Cl)cc1 | 4.80
Cc1ccc(S(=O)(=O)N(CC(=O)N(Cc2ccc(C3CCCCC3)cc2)c2ccc(C(=O)O)c(O)c2)Cc2ccc(C#N)cc2)cc1 | 5.07
